Screening results from PubChem BioAssay.
This excerpt belongs to a sample that is enriched for hits.
IDH1 R132H inh – IDH1 R132H (human) inhibition; IDH1 R132H reductase, diaphorase/resazurin fluorescence, 60 min; inhibition, % at 10 µM; 0.18% of 70,000 active; in the data active = inhibition above about 34%; inconclusive = no clear call, values can overlap the other calls; inactive = below about 11%;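 note: 0% = DMSO and 100% = no enzyme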
Target sequence (O75874 whole entry R132H): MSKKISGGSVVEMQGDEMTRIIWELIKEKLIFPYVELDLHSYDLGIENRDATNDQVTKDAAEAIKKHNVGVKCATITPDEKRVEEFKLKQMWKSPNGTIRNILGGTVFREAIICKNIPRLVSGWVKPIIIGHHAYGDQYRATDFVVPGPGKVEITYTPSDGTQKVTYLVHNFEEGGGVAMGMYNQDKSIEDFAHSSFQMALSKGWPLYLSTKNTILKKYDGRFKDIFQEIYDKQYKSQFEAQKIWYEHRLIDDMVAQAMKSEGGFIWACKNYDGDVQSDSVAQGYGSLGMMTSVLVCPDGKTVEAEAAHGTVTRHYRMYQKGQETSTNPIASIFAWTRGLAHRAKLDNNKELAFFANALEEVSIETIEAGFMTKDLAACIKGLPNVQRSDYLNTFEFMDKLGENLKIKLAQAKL
T cruzi growth-1 – blocks T. cruzi growth in NIH3T3 culture; T. cruzi beta-gal in NIH3T3, GalScreen luminescence, 90 h; inhibition, % at 8.34 µM; 5.9% of 77,000 active; AID 624255;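 active = mean inhibition above about 93%, with at least 55% of replicates each passing it, limit read from the data, passing the limit was not always enough; inconclusive = only one of those two conditions holds; inactive = neither condition holds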
GASC1 inh – KDM4C (human) demethylase inhibition; inhibition, % at 12.5 µM; AID 720574; GST-KDM4C 2-372, H3K9me3 peptide, LANCE TR-FRET; 0.15% of 96,000 active;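 active = mean replicate inhibition above about 25%, with at least 55% of replicates also reaching it, limit read from the data, passing the limit was not always enough; inconclusive = only one of those two conditions met; inactive = neither condition met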
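Test system – GST-tagged GASC-1 (JMJD2C) catalytic fragment, aa 2-372 · Medium – HEPES buffer, pH 7.5, plus ascorbate · Reagent – H3K9me3 peptide with Fe(II)/2OG · Compound – one test concentration per compound · Timing – 30 min reaction, 60 min detection, RT · Technique – TR-FRET with Eu antibody and ULight streptavidin, EDTA stop · Read-out basis – inhibition from TR-FRET ratio decrease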
T cruzi growth-2 – inhibitors of T. cruzi proliferation; shares compounds with T cruzi growth-1; T. cruzi beta-gal in NIH3T3, GalScreen luminescence, 90 h; inhibition, % at 8.35 µM; 72% of 5,600 active; AID 651739;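 active = mean replicate inhibition above about 95% and at least 55% of replicates individually reaching it, limit read from the data; inconclusive = only one of the two criteria is met; inactive = neither criterion is met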
T cruzi growth-3 – Trypanosoma cruzi proliferation inhibition; shares compounds with T cruzi growth-1; T. cruzi beta-gal in NIH3T3, GalScreen luminescence, 90 h; inhibition, % at 2.09 µM; 21% of 5,600 active; AID 651740;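 active = mean inhibition above about 95%, with at least 55% of replicates also reaching it, limit read from the data; inconclusive = meets just one of the two conditions; inactive = meets neither condition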;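 note: plate controls were neutral control median for no effect and positive control median for full effect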
NIH3T3 tox – kills mouse NIH/3T3 fibroblasts; shares compounds with T cruzi growth-1; 14% of 5,600 active; NIH/3T3 viability, CellTiter-Glo ATP luminescence, 90 h; cytotoxicity (signal decrease), % at 8.35 µM;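 active = mean signal decrease across replicates above about 35% based on untreated-well scatter, with enough replicates individually passing, limit read from the data; inconclusive = no rule stated though some were filed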;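 note: 0% = median of neutral control wells and 100% = median of positive control wells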
NIH3T3 tox 2 – cytotoxicity in mouse NIH/3T3 fibroblasts. shares compounds with T cruzi growth-1. NIH/3T3 viability, CellTiter-Glo ATP luminescence, 90 h. inhibition, % at 24.9 µM. 56% of 5,600 active. AID 651744;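 active = mean loss of cell viability signal at or above a set limit, and enough replicates individually reaching it; inconclusive = meets only the mean limit or only the replicate share; inactive = meets neither condition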;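 note: 0% = median of neutral control wells and 100% = median of positive control wells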
Numbers without * were called inactive; ? = inconclusive; · = no result shown.

SMILES	IDH1 R132H inh	T cruzi growth-1	GASC1 inh	T cruzi growth-2	T cruzi growth-3	NIH3T3 tox	NIH3T3 tox 2
[N-]=[N+]=NC[C@H](Cc1ccccc1)NC(=O)c1ccccc1	0	·	·	·	·	·	·
CCc1cnc(N2[C@H](CO)[C@@H](c3ccccc3)[C@@H]2C#N)s1	·	2	-1	·	·	·	·
Cc1cc(=O)oc2cc(OC(C)C(=O)Nc3sc4c(c3C(N)=O)CCCC4)ccc12 (centres undefined)	0	·	·	·	·	·	·
COc1ccc(NC(=O)Nc2ccc3c(c2)C(=O)N([C@@H](C)CO)C[C@@H](C)[C@H](CN(C)Cc2ccc4c(c2)OCO4)OCCCC[C@@H](C)O3)cc1	0	91	0	·	·	·	·
O=C(Nc1cccc(F)c1)N[C@H]1CC[C@H](CCNS(=O)(=O)c2cccc(Cl)c2)O[C@H]1CO	-1	163*	-2	103*	30	-15	-1
C[C@H]1CN([C@@H](C)CO)S(=O)(=O)c2ccc(C3=CCCC3)cc2O[C@@H]1CN(C)Cc1ccncc1	·	117*	0	98*	?	45*	97*
O=C(c1cccc(F)c1)N1CCCCN2[C@H](CO)[C@@H](c3ccc(/C=C/c4ccccc4)cc3)[C@@H]2C1	·	109*	-3	100*	19	17	10
C/C=C/c1ccc([C@@H]2[C@@H](CO)N(c3ncc(CC)s3)[C@H]2C#N)cc1	·	99*	-1	78	58	2	12
CC(=O)Nc1ccc(NC(=O)C(NC(=O)c2ccco2)C(C)C)cc1 (centres undefined)	0	·	·	·	·	·	·
Cc1ccc(-c2ccc3c(c2)O[C@H](CN(C)C(=O)NC(C)C)[C@H](C)CN([C@@H](C)CO)S3(=O)=O)cc1	-4	35	-2	·	·	·	·
C[C@@H]1CCCCO[C@@H](CN(C)S(=O)(=O)c2ccc(F)cc2)[C@H](C)CN([C@H](C)CO)C(=O)c2cc(NS(=O)(=O)c3ccc(Cl)cc3)ccc2O1	·	95	0	·	·	·	·
O=C(CSc1nc2ccccc2s1)Nc1ccc(Cl)c(C(F)(F)F)c1	0	·	·	·	·	·	·
C[C@@H]1CN([C@@H](C)CO)S(=O)(=O)c2ccc(C#Cc3cccc(F)c3)cc2O[C@H]1CN(C)C(=O)NC1CCCCC1	5	·	-1	·	·	·	·
C/C=C/c1ccc2c(c1)O[C@@H](CN(C)C(=O)Nc1ccc(C(F)(F)F)cc1)[C@@H](C)CN([C@@H](C)CO)S2(=O)=O	1	81	0	·	·	·	·
N#C[C@H]1[C@H](c2ccc(C3=CCCC3)cc2)[C@H](CO)N1C(=O)C1CC1	·	102*	-1	96*	50	8	15
CCCNC(=O)N1[C@@H](C#N)[C@H](c2ccc(C#Cc3cccc(F)c3)cc2)[C@@H]1CO	·	?	-2	99*	43	21	?
COc1cccc(S(=O)(=O)N(C)C[C@H]2Oc3cc(C#CCC(C)C)ccc3S(=O)(=O)N([C@@H](C)CO)C[C@@H]2C)c1	1	74	-2	·	·	·	·
CCOC(=O)c1ccc(NC(=O)CSc2nc(C)cc(C(F)(F)F)n2)cc1	0	·	·	·	·	·	·
C[C@@H]1CN([C@@H](C)CO)S(=O)(=O)c2ccc(C3=CCCCC3)cc2O[C@H]1CN(C)C(=O)C1CCCCC1	6	118*	0	104*	45	9	96*
CC(C)NC(=O)N(C)C[C@@H]1Oc2cc(C#Cc3ccccn3)ccc2S(=O)(=O)N([C@H](C)CO)C[C@@H]1C	0	5	0	·	·	·	·
N#C[C@@H]1[C@H](c2ccc(-c3ccc(F)cc3)cc2)[C@@H](CO)N1c1nc(-c2ccccc2)cs1	·	·	-5	·	·	·	·
Cc1ccccc1S(=O)(=O)N1CC[C@H]2[C@@H](CO)N(C)c3ccc(Br)cc3[C@H]21	·	69	-1	·	·	·	·
CC(=O)N1[C@H](CO)[C@H](c2ccccc2)[C@H]1CN(CC1CCC1)C(=O)CN(C)C	·	101*	-2	?	0	-23	-13
